{"data": "Measured values from different studies", "target": "D(3) dopamine receptor (DRD3, Homo sapiens, UniProt P35462)", "concentration": "10 µM", "note": "Protocols differ between the studies behind these lines."}
{"Compound": "N#CN1CC[C@H](C(=O)Nc2nc3c(s2)CN(C(=O)CN=[N+]=[N-])CC3)C1", "effect on": "ligand displacement", "inhibition": "-2.14%"}
{"Compound": "N#Cc1cc(Cn2c(N3CCCC3)nc3ccccc32)ccc1F", "effect on": "ligand displacement", "inhibition": "39.3%"}
{"Compound": "CCN(CC)c1ccc(C2Nc3ccc(C(=O)c4ccccc4)cc3NC3=C2C(=O)CC(C)(C)C3)cc1 (stereo not shown)", "effect on": "ligand displacement", "method": "radioligand", "inhibition": "12%"}
{"Compound": "CCCNc1nc2ccccc2n1Cc1ccc(Cl)cc1", "effect on": "ligand displacement", "inhibition": "40.8%"}
{"Compound": "Nc1nonc1C(=O)NCCNCc1cccc(OCc2ccccc2F)c1", "effect on": "enzyme activity", "action": "inhibitor", "inhibition": "4.3%"}
{"Compound": "O=C(c1ccc(F)cc1)N(Cc1ccccc1)C1CCCCC1", "effect on": "cell-free assay", "inhibition": "8%"}
{"Compound": "COc1ccc(-c2ccc(CNCC(O)c3ccccc3)o2)cc1Cl (stereo not shown)", "effect on": "enzyme activity", "action": "inhibitor", "inhibition": "12.1%"}
{"Compound": "CCN(Cc1ccccc1C(F)(F)F)C(=O)C1CCN(S(=O)(=O)c2ccc3[nH]ncc3c2)CC1", "effect on": "ligand displacement", "method": "radioligand", "inhibition": "23%"}
{"Compound": "COc1cccc(N2CCN(C3CC(=O)N(c4cccc(OC)c4)C3=O)CC2)c1 (stereo not shown)", "effect on": "enzyme activity", "action": "inhibitor", "inhibition": "-37.6%"}
{"Compound": "CN([C@@H]1CCc2c(CC(=O)O)c3ccccc3n2C1)S(=O)(=O)c1ccc(F)cc1", "effect on": "ligand displacement", "inhibition": "-4.25%"}
